Results published in PubChem BioAssay.
Calls of active or inactive are those of the source.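 Rule for the calls, unless noted: active = fluorescence slope higher than the sample average by over 3 SD (cut at about -0.22 in these data, passing the limit was not always enough); inactive = the rest.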

Experiments:
[1] = inhibitors of TNFa-induced NFkB p65 translocation, primary screen, imaging, HUVEC, MLSMR starter and 10KST1 sets (AID 438;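 active = inhibition above 20% together with a positive visual image hit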;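 note: compound added about 3h40 before a 20 min TNFalpha stimulation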;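 for inhibition: signal is the nuclear over cytoplasmic p65 intensity ratio per well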); details: HUVEC TNFa-induced p65 nuclear translocation; cell count: measured here: nuclei count (cytotoxicity indicator), at 2.08 µM; inhibition: at 2 µM, stronger effect = higher value, 0% TNFa-plus-vehicle, 100% no-TNFa wells
[2] = inhibitors of E-selectin induction by TNFa, primary screen, imaging, HUVEC, immunofluorescence, MLSMR starter and 10KST1 sets (AID 487;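 active = visually confirmed hit in the image check and inhibition above 20%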;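 for inhibition: signal is fraction of cell area covered by stained E-selectin grains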;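 for nuclei count: 100% = median nuclei count of all wells on the same plate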); details: HUVEC TNFalpha-induced E-selectin immunofluorescence imaging, at 2 µM; inhibition: stronger effect = higher value; nuclei count: measured here: cell number, toxicity
[3] = DUSP6 inhibitors restoring Erk phosphorylation by chemical complementation, primary imaging in DUSP6-transfected HeLa (AID 609;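 active = compounds giving at least 50% inhibition in the cell-based MKP-3 phosphatase rescue imaging test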;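 for inhibition: phospho-Erk level distribution per well compared with pooled transfected vehicle control wells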); details: HeLa MKP-3 transfected, phospho-Erk imaging KS statistic, at 10 µM, cells stimulated with TPA for 15 min
[4] = biological target: Dual specificity protein phosphatase 6 (Homo sapiens) (UniProt Q16828); test: as above; details: HeLa MKP-3 transfected, phospho-Erk imaging KS statistic; at 10 µM; stronger effect = higher value; cells stimulated with TPA for 15 min
Sequence of Dual specificity protein phosphatase 6 (Homo sapiens) (Q16828 whole entry, looked up): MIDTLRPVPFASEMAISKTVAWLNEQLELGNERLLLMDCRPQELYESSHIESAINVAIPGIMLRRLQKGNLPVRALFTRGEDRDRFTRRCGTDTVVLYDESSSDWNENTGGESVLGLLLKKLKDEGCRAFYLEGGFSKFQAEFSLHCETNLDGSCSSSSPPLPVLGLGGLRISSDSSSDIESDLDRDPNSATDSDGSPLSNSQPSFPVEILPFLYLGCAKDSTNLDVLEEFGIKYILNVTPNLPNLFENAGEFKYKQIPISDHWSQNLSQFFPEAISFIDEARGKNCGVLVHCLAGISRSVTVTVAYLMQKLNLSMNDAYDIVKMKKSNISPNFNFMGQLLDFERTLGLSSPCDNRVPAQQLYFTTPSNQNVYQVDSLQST

[5] = biological target: Voltage-gated potassium channel subunit beta-2 (Rattus norvegicus) (UniProt P62483); test: KvBeta enzyme negative modulators, primary screen, biochemical, NADPH fluorescence (AID 622); details: recombinant KvBeta, 4-cyanobenzaldehyde reduction, at 10 µM, stronger effect = higher value;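 note: slope of raw intensity against log time taken from 70 to 1610 s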
Sequence of Voltage-gated potassium channel subunit beta-2 (Rattus norvegicus) (P62483 whole entry, looked up): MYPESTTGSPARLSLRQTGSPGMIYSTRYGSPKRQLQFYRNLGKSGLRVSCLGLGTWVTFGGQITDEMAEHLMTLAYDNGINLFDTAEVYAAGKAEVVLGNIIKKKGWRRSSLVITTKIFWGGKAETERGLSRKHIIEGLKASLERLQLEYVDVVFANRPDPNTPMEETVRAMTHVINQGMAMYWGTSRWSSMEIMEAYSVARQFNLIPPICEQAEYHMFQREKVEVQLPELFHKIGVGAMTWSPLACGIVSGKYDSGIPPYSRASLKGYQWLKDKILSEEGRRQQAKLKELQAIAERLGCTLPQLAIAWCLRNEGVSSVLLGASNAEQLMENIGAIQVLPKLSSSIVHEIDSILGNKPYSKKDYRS

[6] = biological target: Voltage-gated potassium channel subunit beta-2 (Rattus norvegicus) (UniProt P62483); test: KvBeta positive modulators, primary screen, biochemical, NADPH fluorescence (AID 623;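 active = NADPH fluorescence slope more negative than the mean of all samples by about 3 SD, 99.7% confidence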;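 note: fluorescence intensity change per second fitted from 20 to 320 s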); details: Recombinant KvBeta, NADPH fluorescence decrease slope, 10 min; at 10 µM; stronger effect = lower value
[7] = biological target: Alpha-2C adrenergic receptor (Homo sapiens) (UniProt P18825); test: modulators of alpha2C/GIRK thallium flux, primary screen, cell-based, HEK293 alpha2C/GIRK1/2 (AID 624;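 active = fluorescence slope after compound addition differing from the mean of all screened samples at 99.7% confidence, in either direction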;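 note: slope of fluorescence ratio to pre-addition baseline per second over 15 to 24 s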); details: thallium flux BTC fluorescence, at 10 µM, actives lie on both sides
Sequence of Alpha-2C adrenergic receptor (Homo sapiens) (P18825 whole entry, looked up): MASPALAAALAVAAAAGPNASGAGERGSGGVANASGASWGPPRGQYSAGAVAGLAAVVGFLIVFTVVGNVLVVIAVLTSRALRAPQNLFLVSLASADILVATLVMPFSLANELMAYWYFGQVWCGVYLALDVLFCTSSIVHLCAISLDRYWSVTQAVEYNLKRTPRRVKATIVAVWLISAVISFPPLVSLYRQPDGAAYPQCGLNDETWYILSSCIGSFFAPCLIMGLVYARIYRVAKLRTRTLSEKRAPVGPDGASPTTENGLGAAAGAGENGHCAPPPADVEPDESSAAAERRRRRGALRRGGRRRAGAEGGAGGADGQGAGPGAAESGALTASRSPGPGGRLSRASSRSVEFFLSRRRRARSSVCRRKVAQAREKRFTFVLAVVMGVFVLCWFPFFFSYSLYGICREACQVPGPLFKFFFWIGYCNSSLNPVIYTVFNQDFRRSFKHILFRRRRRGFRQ

[8] = inhibitors of larval lipid processing in zebrafish, primary screen, whole organism, PED6 fluorescence, gall bladder and intestine (AID 686;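 active = a full or partial loss of lipid-probe fluorescence in the fish gall bladder, intestine or both, judged by eye; inactive = no fluorescence loss, or compound toxic to the fish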;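 note: larvae 5 to 7 days old with five fish per well; signal comes from phospholipase A2 cleavage of quenched PED6 carried via bile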); details: Zebrafish larvae PED6 lipid processing, fluorescence scoring; screened at 20 µM (by protocol)
Summary of the method: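 Incubation: overnight exposure of larvae to compound plus PED6 / Test system: live zebrafish larvae aged 5-7 days, whole organism / Amount: 5 larvae per well / Read-out basis: visual per-well fluorescence inhibition score / Signal: visual fluorescence microscopy scoring of gall bladder, gut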

[9] = inhibitors of Chlamydomonas gravitaxis, primary screen, whole organism, Chlamydomonas reinhardtii, WT vs cilia-less mutant, absorbance, 96-well (AID 463189;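 active = inhibition at or above 50% relative to wild type and mutant plate controls; inactive = inhibition below 50%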;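 note: 0% = wild type cc124 cells in DMSO and 100% = ciliumless bld1 mutant cells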); details: OD600 absorbance, 2 days, at 10 µM, stronger effect = higher value
[10] = measured here: cell density z-score
[11] = measured here: nuclear c-Myc green intensity z-score
[12] = measured here: nuclear pErk red intensity z-score, stronger effect = higher value

SMILES	cell count [1]	inhibition [1]	inhibition [2]	nuclei count [2] [%]	z-score [3, 10]	z-score [3, 11]	z-score [3, 12]	inhibition [4]	fluorescence slope [5]	NADPH fluorescence slope [6]	slope [7]	outcome [8]	inhibition [9]
O=C(NCCN1CCOCC1)c1cc2n(n1)C(C(F)(F)F)CC(c1ccc(F)cc1)N2 (stereo unspecified)	341	-2.3% (inactive)	-22.1% (inactive)	104	-1.73	1.46	-0.339	7.48% (inactive)	-0.529 (inactive)	-9.5e-05 (inactive)	0.00574 (inactive)	inactive	-15.3% (inactive)
COc1cccc(-c2nc(NCC3CCCO3)c3ccccc3n2)c1O (stereo unspecified)	553	-3.3% (inactive)	-74.2% (inactive)	131	-1.22	0.707	0.124	1.6e-07% (inactive)	-0.34 (inactive)	-2.8e-05 (inactive)	0.00373 (inactive)	inactive	55.5% (active)
CCOC(=O)CC1=C(C(=O)OCC)C(c2ccc(OC)c(OC)c2)C(C#N)=C(N)O1 (stereo unspecified)	471	-4.3% (inactive)	-157% (inactive)	163	-0.376	-0.993	-1.45	4.25% (inactive)	-0.359 (inactive)	6.8e-06 (inactive)	0.00447 (inactive)	inactive	24.9% (inactive)
Cc1ccc(C2C(C(=O)c3cc4ccccc4o3)=C(O)C(=O)N2CCCN(C)C)cc1 (stereo unspecified)	445	-4.5% (inactive)	-30.5% (inactive)	161	-0.136	-1.28	0.773	-2.91% (inactive)	-0.414 (inactive)	-4.9e-05 (inactive)	0.00603 (inactive)	inactive	-1.22% (inactive)
CSc1nnc(N(CCC#N)CCC#N)s1	351	-2.1% (inactive)	-46.6% (inactive)	91	0.261	1.77	-1.54	17% (inactive)	-0.487 (inactive)	-9.5e-06 (inactive)	0.0048 (inactive)	inactive	29.7% (inactive)
CC(C)CC(=O)Nc1ccccc1N1CCCC1	269	3.1% (inactive)	-24.3% (inactive)	101	-0.814	0.661	-0.804	9.39% (inactive)	-0.396 (inactive)	-1.2e-05 (inactive)	0.0054 (inactive)	inactive	-8.2% (inactive)
CC(=O)N1CCN(c2nc(CC(C)C)c3c(c2C#N)CCC3)CC1	524	0.5% (inactive)	-100% (inactive)	145	-0.27	-0.142	-0.203	5.26% (inactive)	-0.477 (inactive)	-4.8e-05 (inactive)	0.00485 (inactive)	inactive	-18% (inactive)
CCOC(=O)C1=C(C)NC(SCC(=O)Nc2nc(C)cs2)=C(C#N)C1c1cccs1 (stereo unspecified)	540	-13.4% (inactive)	-57.8% (inactive)	106	1.78	-0.812	-0.565	-7.28% (inactive)	-0.472 (inactive)	6.5e-06 (inactive)	0.006 (inactive)	inactive	2.72% (inactive)
CCOc1ccc(C2=Nn3c(nnc3-c3ccccn3)SC2)cc1	493	1.1% (inactive)	-197% (inactive)	107	1.13	-0.317	0.587	-13.3% (inactive)	-0.467 (inactive)	-3.6e-05 (inactive)	0.00617 (inactive)	inactive	0.114% (inactive)
COC(=O)CC1=C(C(=O)OC)C(c2ccncc2)C(C#N)=C(N)O1 (stereo unspecified)	492	-3.8% (inactive)	-58.7% (inactive)	157	1.74	-0.108	-0.84	16.8% (inactive)	-0.366 (inactive)	1e-05 (inactive)	0.00477 (inactive)	inactive	24.5% (inactive)
O=c1c(C=NCCCn2ccnc2)c(-c2ccccc2)[nH]n1-c1nc2ccccc2s1	579	-6.5% (inactive)	-108% (inactive)	132	1.34	-0.223	0.991	25.8% (inactive)	-0.47 (inactive)	-1.6e-05 (inactive)	0.00444 (inactive)	inactive	1.09% (inactive)
Cc1ccc(-c2ccc(/C=N/c3ncn[nH]3)o2)cc1Cl	555	-7% (inactive)	17.3% (inactive)	119	1.47	1.26	0.207	4.72% (inactive)	-0.446 (inactive)	-1.9e-05 (inactive)	0.00689 (inactive)	inactive	0.03% (inactive)
Cc1nc(Nc2ncc3c(n2)CC(C)(C)CC3=O)nc2ccccc12	532	-10.9% (inactive)	-13% (inactive)	195	-2.93	-0.197	3.21	-3.5% (inactive)	-0.376 (inactive)	-2.4e-05 (inactive)	0.0055 (inactive)	inactive	-7.48% (inactive)
N#CC1=C2SCC(O)(c3ccccc3)N2C(=O)CC1c1ccccc1 (stereo unspecified)	487	0.4% (inactive)	-39.3% (inactive)	98.1	-0.384	-0.62	2.84	-3.98% (inactive)	-0.459 (inactive)	-0.00022 (inactive)	0.00444 (inactive)	inactive	13.3% (inactive)
CN(C)c1ccc(C2C3C(=O)N(c4ccc(C(=O)O)cc4)C(=O)C3ON2c2ccccc2)cc1 (stereo unspecified)	491	-9.3% (inactive)	-30.7% (inactive)	148	-0.854	-1.46	0.576	-13.3% (inactive)	-0.506 (inactive)	-3.3e-05 (inactive)	0.00498 (inactive)	inactive	13% (inactive)
O=C(O)CCSc1ccc2ccccc2n1	502	0.3% (inactive)	-157% (inactive)	135	1.96	-1.24	-0.378	15.8% (inactive)	-0.49 (inactive)	-7.2e-05 (inactive)	0.00505 (inactive)	inactive	9.45% (inactive)
CC(C)C1Cc2c(sc3c2c(=O)n(-c2ccccc2)c2nncn32)CO1 (stereo unspecified)	603	-21.3% (inactive)	-90.9% (inactive)	179	-0.575	-0.884	1.06	3.56% (inactive)	-0.379 (inactive)	-5.4e-05 (inactive)	0.00589 (inactive)	inactive	-0.205% (inactive)
CCCCNC1=C(Br)C(=O)CC(C)(C)C1	372	-30.7% (inactive)	-34.3% (inactive)	101	-0.472	1.05	0.291	11.9% (inactive)	-0.52 (inactive)	-9.2e-05 (inactive)	0.00547 (inactive)	inactive	23.6% (inactive)
CC(C)(C)OC(=O)NCCC(=O)Oc1ccc2ccc(=O)oc2c1	499	-1.3% (inactive)	-209% (inactive)	185	0.0263	0.375	0.541	-11% (inactive)	-0.362 (inactive)	-2.1e-05 (inactive)	0.00495 (inactive)	inactive	16.5% (inactive)
O=c1[nH]cnc2cc(-c3ccccc3)sc12	526	-9.9% (inactive)	-20.4% (inactive)	168	0.45	-1.43	0.87	21% (inactive)	-0.351 (inactive)	-9.5e-06 (inactive)	0.00529 (inactive)	inactive	-1.84% (inactive)
CCOC(=O)c1nc(N)c(C(=O)OCC)[nH]1	405	11.5% (inactive)	-32.3% (inactive)	94.7	-0.517	1.59	-0.341	18.2% (inactive)	-0.47 (inactive)	-7.9e-05 (inactive)	0.00468 (inactive)	inactive	-16% (inactive)
Cc1cc(C)c(C#N)c(SCC(=O)NC2CC2)n1	646	-7.6% (inactive)	-12% (inactive)	154	2.42	-0.939	0.0715	2.92% (inactive)	-0.444 (inactive)	-5.6e-05 (inactive)	0.00581 (inactive)	inactive	0.954% (inactive)
CCOC(=O)c1c(NC(=O)CCN2CCOCC2)sc2c1CC(C)(C)OC2	658	-8.1% (inactive)	-45.3% (inactive)	163	0.476	1.14	0.27	-7.28% (inactive)	-0.422 (inactive)	-3e-05 (inactive)	0.00607 (inactive)	inactive	-12.8% (inactive)
COc1ccc(Oc2nc3c(c(=O)n(C)c(=O)n3C)n2Cc2cccc(OC)c2)cc1	468	-1.9% (inactive)	-260% (inactive)	162	1.97	-0.65	-2.21	26% (inactive)	-0.295 (inactive)	-1.2e-05 (inactive)	0.00507 (inactive)	inactive	31.4% (inactive)
Oc1c(C=NCc2ccncc2)sc2ccccc12	666	-11.1% (inactive)	-63.6% (inactive)	177	-0.185	0.688	2.15	-4.27% (inactive)	-0.425 (inactive)	-6.8e-05 (inactive)	0.00509 (inactive)	inactive	-6.05% (inactive)
CC(=O)c1ccc(O)c(CO)c1	639	-20.9% (inactive)	-32.3% (inactive)	101	-0.0166	0.525	-0.493	4.37% (inactive)	-0.463 (inactive)	-1.1e-05 (inactive)	0.00706 (inactive)	inactive	-12.4% (inactive)
CCCCOC(=O)C(C)c1c(C)[nH]c(=S)[nH]c1=O (stereo unspecified)	479	-1.2% (inactive)	-142% (inactive)	138	0.126	0.523	-0.0829	-3.5% (inactive)	-0.505 (inactive)	-3.9e-05 (inactive)	0.00553 (inactive)	inactive	11.1% (inactive)
